In PMC4387373 (Infectious Disease Reports, 2015):
Where two headings read alike, the source gives them in different places.

How the values were obtained:
[1] = format: in vivo, human; conditions: for concentration at 2 h / concentration at 4 h / concentration at 6 h / concentration at 8 h: human, plasma, oral; for Cthrough (through concentration): patient on sildenafil 40 mg tid, bosentan 125 mg bid, ritonavir-boosted PI
[2] = cited from earlier work
phosphodiesterase = conditions: same phosphodiesterase specificity as sildenafil; cited from earlier work
[3] = Plasma concentrations of protease inhibitors; format: in vivo, human; conditions: for concentration at 2 h / concentration at 4 h / concentration at 6 h / concentration at 8 h: human, plasma, oral; for Plasma concentration, t0: t0, 8 a.m., before intake of antiretroviral dose, fosamprenavir 700 mg bid
In short: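 Heparinized venous blood was drawn before the morning antiretroviral dose (T0) and at 2, 4, 6 and 8 h after it. Plasma was separated by centrifugation and stored at −80 °C. PI levels were measured by a validated HPLC method.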

[4] = cited from earlier work; remark: listed apart in the source
[5] = Clinical course of the patient: hemodynamics, functional class, tolerability; format: in vivo, human
[6] = cited from earlier work; remark: listed apart in the source
[7] = coadministered with lopinavir/ritonavir

For CCCc1nn(C)c2c(=O)[nH]c(-c3cc(S(=O)(=O)N4CCNCC4)ccc3OCC)nc12 [N-desmethylsildenafil], the “Plasma concentrations as % of the parent drug” value ([1]; during the study, patient on ritonavir-boosted PI) was 40-50%, the “Plasma concentration, t2” value ([1]; t2, 10 a.m., 2 hours after intake of sildenafil and bosentan) was 0.05833 µg/mL and the “Plasma concentration, t4” value ([1]; t4, noon, 4 hours after intake of sildenafil and bosentan) was 0.06185 µg/mL. The “Plasma concentration, t6” value ([1]; t6, 2 p.m., 6 hours after intake of sildenafil and bosentan) was 0.14095 µg/mL, the “Plasma concentration, t8” value ([1]; t8, 4 p.m., 8 hours after intake of sildenafil and bosentan) was 0.12135 µg/mL and the “Plasma levels as % of the parent drug” value ([2]; metabolite relative to sildenafil) was 40-50%. For the same compound, the “Potency relative to sildenafil” value (phosphodiesterase) was “about half the potency”.
Compound CC(C)CN(C[C@@H](O)[C@H](Cc1ccccc1)NC(=O)O[C@H]1CCOC1)S(=O)(=O)c1ccc(N)cc1 [amprenavir] has a concentration at 2 h [3] of 1.68 µg/mL, a concentration at 4 h [3] of 3.96 µg/mL and a concentration at 6 h [3] of 2.17 µg/mL. For the same compound, the concentration at 8 h [3] was 1.89 µg/mL, the Cthrough ([3]; patient on fosamprenavir 700 mg bid, ritonavir 100 mg bid) was 1495 ng/mL and the “Plasma levels versus therapeutic ranges” value ([3]; patient, therapeutic ranges from ref 16) was “within therapeutic ranges”. For the same compound, the “Plasma concentration, t0” value ([3]; ritonavir 100 mg bid) was 1.495 µg/mL.
For COc1ccccc1Oc1c(NS(=O)(=O)c2ccc(C(C)(C)C)cc2)nc(-c2ncccn2)nc1OCCO [bosentan], the “Increase of Cmax” value ([4]; by steady-state sildenafil, healthy volunteers) is given as 42%, the “Increase in AUC at steady state” value [4, 7] is given as 422% and the “Increase in Cmax at steady state” value [4, 7] is given as 512%. For the same compound, the concentration at 2 h [1] was 3.37 µg/mL, the concentration at 4 h [1] was 1.75 µg/mL and the concentration at 6 h [1] was 1.31 µg/mL. For the same compound, the concentration at 8 h [1] was 1.23 µg/mL and the “Cthrough (through concentration)” value [1] was 1546.53 ng/mL.
Work on CC(C)c1nc(CN(C)C(=O)N[C@H](C(=O)N[C@@H](Cc2ccccc2)C[C@H](O)[C@H](Cc2ccccc2)NC(=O)OCc2cncs2)C(C)C)cs1 [ritonavir] yielded a concentration at 2 h [3] of under 0.05 µg/mL, a concentration at 4 h [3] of under 0.05 µg/mL and a concentration at 6 h [3] of under 0.05 µg/mL. For the same compound, the concentration at 8 h [3] was under 0.05 µg/mL, the “Plasma levels in all of the samples” value ([3]; ritonavir 100 mg bid, bosentan coadministered) was “undetectable” and the “Plasma concentration, t0” value ([3]; ritonavir 100 mg bid) was under 0.05 µg/mL.
In the case of CCCc1nn(C)c2c(=O)[nH]c(-c3cc(S(=O)(=O)N4CCN(C)CC4)ccc3OCC)nc12 [sildenafil], the “Increase of AUC” value ([4]; with ritonavir 500 mg twice daily) is given as 11 fold, the “Mean PAP” value ([5]; May 2012, worsening exertional dyspnea on sildenafil 20 mg tid) is given as 47 mmHg and the “Mean PAP” value ([5]; October 2012, after sildenafil increased to 40 mg tid, bosentan 125 mg bid) is given as 40 mmHg. The 6-minute walking test ([5]; October 2012, sildenafil 40 mg tid, bosentan 125 mg bid) was 479 m, the NYHA stage change ([5]; after introduction of sildenafil 20 mg tid) was “from NYHA stage III to NYHA stage II” and the “Mean PAP” value ([5]; after sildenafil 20 mg tid was added to bosentan, previously 63 mmHg) was 43 mmHg. The “Eye fundus examination versus baseline” value ([5]; during follow-up) was “no significant changes”, the “Influence on systemic blood pressure” value ([5]; measured regularly during the investigation) was “no significant influence” and the “Adverse reactions during follow-up” value ([5]; patient with raised sildenafil levels, headache, flushing, dyspepsia, priapism) was “did not report any adverse reactions”. The “Plasma concentration versus the therapeutic range” value ([1]; coadministration of sildenafil and ritonavir-boosted PI) was “above the therapeutic range”, the concentration at 2 h [1] was 0.925 µg/mL and the concentration at 4 h [1] was 0.566 µg/mL. The concentration at 6 h [1] was 1.73 µg/mL, the concentration at 8 h [1] was 0.9 µg/mL and the “Cthrough (through concentration)” value [1] was 276.94 ng/mL. The “Plasma concentration at which maximal reductions in PAP and PVR were obtained” value [6] was about 100 ng/mL, the tmax ([2]; healthy adults, 20 mg tid, oral) was “approximately 1 hour” and the Cmax ([2]; healthy adults, sildenafil 20 mg tid) was “about 145 ng/mL”.
